Compound activity (PubChem BioAssay)
SIAE primary: human SIAE inhibitors, primary screen, biochemical, fluorescence polarization, FP-Rh probe, 1536-well HTS; inhibition, % at 9.66 µM; actives 0.69% (n = 370,000); SIAE FP-Rh probe binding; AID 1053197, 2014;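 active = inhibition above a cutoff: mean of compounds within the control limits plus 3 SD of those, cut at about 17% in these data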;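 note: 0% = plate median of compound wells and 100% = probe without SIAE protein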
ATG4B inh: ATG4B protease inhibitors, primary screen, biochemical, fluorescence, uHTS. ATG4B cleavage of LC3-PLA2, NBD-HPC fluorescence, 1 h. inhibition, % at 8.33 µM. actives 0.51% (n = 340,000). AID 504462, 2011; in the data active = inhibition above about 40%
HTRA1 inh: HTRA1 serine protease inhibitors, primary screen, biochemical, fluorescence polarization, HTS | recombinant HTRA1, FP-rhodamine activity-based probe | inhibition, % at 5.96 µM | actives 0.5% (n = 340,000) | Q92743; in the data active = inhibition above about 36%;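 note: 0% = enzyme with DMSO and 100% = wells lacking enzyme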
Target sequence (Q92743 whole entry, looked up): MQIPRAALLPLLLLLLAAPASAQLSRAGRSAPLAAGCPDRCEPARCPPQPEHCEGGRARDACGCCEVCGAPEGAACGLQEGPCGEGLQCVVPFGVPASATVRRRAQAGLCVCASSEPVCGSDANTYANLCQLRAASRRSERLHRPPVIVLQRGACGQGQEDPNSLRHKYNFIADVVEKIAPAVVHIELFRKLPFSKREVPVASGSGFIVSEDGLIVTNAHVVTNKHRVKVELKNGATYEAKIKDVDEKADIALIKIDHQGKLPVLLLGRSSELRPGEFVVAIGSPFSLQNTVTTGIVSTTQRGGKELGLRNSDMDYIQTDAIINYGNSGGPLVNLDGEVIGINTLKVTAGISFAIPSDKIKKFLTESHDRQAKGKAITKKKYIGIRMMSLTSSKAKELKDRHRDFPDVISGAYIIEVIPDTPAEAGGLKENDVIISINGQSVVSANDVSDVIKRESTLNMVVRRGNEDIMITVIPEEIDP
ABHD4 inh: ABHD4 inhibitors, primary screen, biochemical, fluorescence polarization, mouse; actives 0.54% (n = 370,000); purified mABHD4, FP-Rh probe fluorescence polarization; inhibition, % at 8.92 µM; AID 720543, 2013; (Lyso)-N-acylphosphatidylethanolamine lipase (Mus musculus), Q8VD66;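 active = inhibition exceeding the mean over every tested compound plus 3 SD, cut at about 30% in these data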;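 note: 0% = plate median of compound wells and 100% = S159A mutant with DMSO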
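Test system: mABHD4 protein; Read-out basis: % inhibition; Incubation: 45 min + 60 min at 25 °C; Repeats: single replicate; Technique: fluorescence polarization with parallel and perpendicular emission, 525/598 nm; Compound: 8.92 µM, single dose; Benchmarks: full inhibition S159A mutant plus DMSO, zero as sample-well median.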
TCR-CD3 inh: inhibitors of human TCR-CD3 interaction, primary screen, biochemical, fluorescence, TAMRA-labeled TCR probe. inhibition, % at 9.4 µM. AID 651800, 2012. actives 0.37% (n = 360,000); in the data active = inhibition above about 19%;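 note: recombinant mutant TCR 2C K166C tagged with TAMRA read by polarization; 0% = receptor in buffer alone and 100% = receptor with positive control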
PRMT1 FP inh: PRMT1 methyltransferase inhibitors, primary screen, biochemical, fluorescence polarization | AID 652257, 2013 | actives 1.3% (n = 370,000) | inhibition, % at 2.79 µM | recombinant PRMT1, activity-based probe fluorescence polarization | Protein arginine N-methyltransferase 1 (Homo sapiens), Q99873;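 active = inhibition above about 21% made by adding two undisclosed values, limit read from the data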
ATG4B confirm: ATG4B protease inhibitors, retest, confirmation, biochemical, fluorescence, single concentration. actives 92% (n = 320). ATG4B protease fluorescent substrate cleavage assay. shares compounds with ATG4B inh. inhibition, % at 8.33 µM; in the data active = inhibition above about 39%
PLA2 ctr: PLA2 enzyme inhibition, counter-screen for ATG4B inhibitor project, biochemical, single concentration, uHTS hits; shares compounds with ATG4B inh; purified PLA2, NBD-C6-HPC fluorescence, 45 min; inhibition, % at 8.33 µM; actives 66% (n = 1,600); AID 588402, 2011; in the data active = inhibition above about 50%
Target sequence (P04054 whole entry, looked up): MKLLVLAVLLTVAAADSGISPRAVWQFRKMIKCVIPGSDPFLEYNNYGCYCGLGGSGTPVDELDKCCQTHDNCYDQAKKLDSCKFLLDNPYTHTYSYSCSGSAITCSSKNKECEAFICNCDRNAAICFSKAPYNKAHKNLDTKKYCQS
Active calls of the source: *. Most compounds without a hit are left out; they make up all but 2.9% or so of the library.

What do the screens show for `CCC1CCC(NC2CCCCNC2=O)CC1` (centres undefined)?
SIAE primary: 0; ATG4B inh: 19; HTRA1 inh: 0; ABHD4 inh: 4; TCR-CD3 inh: -2; PRMT1 FP inh: 3

What do the screens show for `Cc1c(C(=O)N2CCc3ccccc3C2)sc2nc(-c3ccccc3)cn12`?
SIAE primary: -7; ATG4B inh: 45*; HTRA1 inh: -29; ABHD4 inh: -10; TCR-CD3 inh: -5; PRMT1 FP inh: 10; PLA2 ctr: 53*

What do the screens show for `COc1ccccc1CN[C@@H]1CC[C@@]23CCCN2C(=O)CCC[C@H]3C1`?
SIAE primary: -7; ABHD4 inh: -1; PRMT1 FP inh: -1

How did S=c1[nH]c2nc(Cl)c(Cl)nc2[nH]1 do in these assays?
SIAE primary: 3; HTRA1 inh: 4; ABHD4 inh: 4; TCR-CD3 inh: 3; PRMT1 FP inh: 3

What do the screens show for `CN(Cc1ccccc1)S(=O)(=O)c1ccc(NC(=S)NC(=O)C2CCCC2)cc1`?
SIAE primary: -36; ATG4B inh: 50*; HTRA1 inh: -67; ABHD4 inh: -6; TCR-CD3 inh: 6; PRMT1 FP inh: 0; PLA2 ctr: 44

How did CCOc1cc(/C=N/N=C(N)N)ccc1OCc1ccc(Cl)cc1 do in these assays?
SIAE primary: 13; ATG4B inh: 19; HTRA1 inh: 6; ABHD4 inh: 21; TCR-CD3 inh: 3; PRMT1 FP inh: -6

How did Cc1nc2c(C(=O)NCc3ccccc3Cl)c[nH]n2c(=O)c1Cl do in these assays?
SIAE primary: 3; ATG4B inh: 49*; HTRA1 inh: -26; ABHD4 inh: -43; TCR-CD3 inh: -13; PRMT1 FP inh: -1; ATG4B confirm: 62*; PLA2 ctr: 46

How did O=C(CCSCc1cccc(Cl)c1)NCCC1=CCCCC1 do in these assays?
SIAE primary: -4; ATG4B inh: 46*; HTRA1 inh: -20; ABHD4 inh: -7; TCR-CD3 inh: 2; PRMT1 FP inh: 0; PLA2 ctr: 25

How did Cc1cccc(Cc2cnc(N3C(=N)SC(c4ccccc4)C3=O)s2)c1 (centres undefined) do in these assays?
SIAE primary: -1; ATG4B inh: 50*; HTRA1 inh: -22; ABHD4 inh: -9; TCR-CD3 inh: -8; PRMT1 FP inh: 2; PLA2 ctr: 43

How did O=C(C1CCCN1S(=O)(=O)c1cccs1)N1CCc2ccccc2C1 (centres undefined) do in these assays?
SIAE primary: -2; ABHD4 inh: 0; PRMT1 FP inh: 8

What do the screens show for `COc1ccc2c(c1OC)C(=O)OC2Nc1nc(-c2ccc(-c3ccccc3)cc2)cs1` (centres undefined)?
SIAE primary: 5; ATG4B inh: 64*; HTRA1 inh: -18; ABHD4 inh: 3; TCR-CD3 inh: 5; PRMT1 FP inh: 3; ATG4B confirm: 39*; PLA2 ctr: 47

What do the screens show for `CC1=C(C#N)C(c2ccccc2)C2=C(N1)c1ccccc1C2=O` (centres undefined)?
SIAE primary: -7; ATG4B inh: 28; HTRA1 inh: 5; ABHD4 inh: 1; TCR-CD3 inh: 0; PRMT1 FP inh: 2

How did Cc1ccc(-n2cccc2/C=C2\C(=N)N3N=C(c4ccco4)SC3=NC2=O)cc1 do in these assays?
SIAE primary: -8; ATG4B inh: 78*; HTRA1 inh: -13; ABHD4 inh: -6; TCR-CD3 inh: 2; PRMT1 FP inh: 4; PLA2 ctr: 62*

What do the screens show for `Cc1nc2c(C(=O)NCCc3ccccc3Cl)c[nH]n2c(=O)c1Cl`?
SIAE primary: 8; ATG4B inh: 43*; HTRA1 inh: -16; ABHD4 inh: -35; TCR-CD3 inh: 3; PRMT1 FP inh: -1; PLA2 ctr: 57*

What do the screens show for `COc1ccc(C(=O)c2cnc3ccccc3c2-c2ccccc2)cc1`?
SIAE primary: 8; ATG4B inh: 72*; HTRA1 inh: -38; ABHD4 inh: -2; TCR-CD3 inh: 2; PRMT1 FP inh: -5; PLA2 ctr: 83*

How did COc1ccccc1N1CCN(S(=O)(=O)c2ccc3nc(-c4ccccc4)[nH]c3c2)CC1 do in these assays?
SIAE primary: -77; ATG4B inh: 59*; HTRA1 inh: -66; ABHD4 inh: -74; TCR-CD3 inh: -4; PRMT1 FP inh: 1; PLA2 ctr: 58*

Results for C[C@H]1/C=C/CC(=O)N[C@@H](c2ccc3ccccc3c2)[C@@H](C)/C=C/CC(=O)N[C@H]1c1ccc2ccccc2c1 ?
SIAE primary: -12; ABHD4 inh: -30; PRMT1 FP inh: -4

Results for Cc1ccccc1-c1nnc(SCc2ccccc2F)o1 ?
SIAE primary: 1; ATG4B inh: 54*; HTRA1 inh: -23; ABHD4 inh: -4; TCR-CD3 inh: -5; PRMT1 FP inh: 5; PLA2 ctr: 64*

How did O=S(=O)(c1ccc(F)cc1)c1nc(-c2ccccc2F)oc1N1CCCCC1 do in these assays?
SIAE primary: 1; ATG4B inh: 44*; HTRA1 inh: -6; ABHD4 inh: -1; TCR-CD3 inh: 0; PRMT1 FP inh: 11; ATG4B confirm: 65*; PLA2 ctr: 41

Results for Cc1c(Cl)cccc1Nc1ncccc1C(=O)O ?
SIAE primary: 6; ATG4B inh: 8; HTRA1 inh: 0; ABHD4 inh: 6; TCR-CD3 inh: -6; PRMT1 FP inh: 4

What do the screens show for `O=C(Nc1cccc(C(F)(F)F)c1)O[C@@H]1CC[C@@]23CCCN2C(=O)CCC[C@H]3C1`?
SIAE primary: -5; ABHD4 inh: -4; PRMT1 FP inh: -4

Results for CCCc1cc(=O)[nH]c(SCc2cc(Cl)ccc2OC(F)F)n1 ?
SIAE primary: -3; ATG4B inh: 57*; HTRA1 inh: -36; ABHD4 inh: -19; TCR-CD3 inh: -1; PRMT1 FP inh: 5; ATG4B confirm: 52*; PLA2 ctr: 48
